Activity calls are given as the source filed them. The rule behind the calls is not given here.
Assays:
[1] = Antioxidant activity assessed as free radical scavenging activity after 7 mins by ABTS radical cation decolorization assay; type: functional
How it was run: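 ABTS•+ is made from 7 mM ABTS and 2.45 mM persulfate (final), left in the dark at RT for 12–16 h, then diluted in water pH 7.4 to A734 0.80. It is mixed with compound or Trolox standard (final 0–60 μM), and A734 is read at exactly 7 min. Percent inhibition is plotted against concentration, with solvent blanks. Each run is done at least three times, in triplicate.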

[2] = target: P2Y purinoceptor 1 (Homo sapiens, UniProt P47900); assay: Agonist activity at human GFP-tagged P2Y1R transfected in human 1321N1 cells assessed as induction of intracellular calcium mobilization by fluorescence assay; type: functional, cell-based
Sequence of P2Y purinoceptor 1 (P47900 whole entry): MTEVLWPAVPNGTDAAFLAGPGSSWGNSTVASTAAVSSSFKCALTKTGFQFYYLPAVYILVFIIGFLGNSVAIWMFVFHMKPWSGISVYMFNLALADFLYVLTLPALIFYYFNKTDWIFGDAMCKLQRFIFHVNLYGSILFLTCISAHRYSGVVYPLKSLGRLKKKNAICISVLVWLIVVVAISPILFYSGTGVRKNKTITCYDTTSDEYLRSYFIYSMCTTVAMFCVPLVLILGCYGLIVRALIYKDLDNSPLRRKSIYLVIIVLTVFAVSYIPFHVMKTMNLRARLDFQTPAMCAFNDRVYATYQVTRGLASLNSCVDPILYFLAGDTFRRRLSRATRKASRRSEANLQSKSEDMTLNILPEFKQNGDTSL

[3] = target: T1, P2Y purinoceptor 11 (Homo sapiens, UniProt Q96G91); assay: Agonist activity at human GFP-tagged P2Y11R transfected in human 1321N1 cells assessed as induction of intracellular calcium mobilization by fluorescence assay; type: functional, cell-based
T1 sequence (Q96G91 whole entry): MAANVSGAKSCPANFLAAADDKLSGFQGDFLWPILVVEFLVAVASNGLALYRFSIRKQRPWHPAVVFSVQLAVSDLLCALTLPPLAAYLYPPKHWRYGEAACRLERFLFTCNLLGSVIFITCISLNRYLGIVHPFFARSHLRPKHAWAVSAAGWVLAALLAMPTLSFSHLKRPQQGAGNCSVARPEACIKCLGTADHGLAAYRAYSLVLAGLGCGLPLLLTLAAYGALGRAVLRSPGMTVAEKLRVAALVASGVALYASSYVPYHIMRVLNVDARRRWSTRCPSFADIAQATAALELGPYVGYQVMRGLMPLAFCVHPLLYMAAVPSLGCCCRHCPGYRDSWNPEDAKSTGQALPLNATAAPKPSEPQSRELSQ

[4] = Antioxidant activity assessed as inhibiton of Fe2+-induced Fenton reaction-mediated hydroxyl radical formation from H2O2 measured for 150 secs by ESR analysis in presence of DMPO; type: functional
How it was run: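 Spin-trap ESR run at room temperature, final volume 100 μL. 5–500 μM compound is combined with ammonium iron(II) sulfate (1 mM stock) and Tris pH 7.4. After 30 s mixing, DMPO (100 mM stock) and H2O2 (100 mM stock) are added, with final pH 7.2–7.4. Spectrum is recorded 150 s after H2O2 at 9.76 GHz, 6.35 mW. Mean ± SD of three experiments.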

[5] = tested on: PC-12; assay: Antioxidant activity in rat PC12 cells assessed as inhibition of Fe2+-induced ROS production after 1 hr by DCFH-DA staining-based fluorometric analysis; type: functional, cell-based; conditions: Rattus norvegicus, PC-12, 1 h; read-out: IC50
How it was run: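 PC12 cells grown in DMEM, seeded 24 h. Loaded with DCFH-DA (ethanol stock diluted 100-fold in PBS) for 20 min, then probe removed. Nucleotides added at final 0.2–200 μM, and oxidation started with FeSO4 at final 0.16 μM. Fluorescence at 485/530 nm read during 1 h at 37 °C. […] Mean ± SD of two experiments.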

[6] = Metabolic stability in human serum assessed as compound remaining at 0.1 mg after 6 hrs by HPLC analysis; type: ADME, cell-free; conditions: read-out: Stability
How it was run: (§1)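 0.1 mg compound in water was mixed with human blood serum and RPMI-1640 medium (1:3 serum:medium) and incubated at 37 °C for 0−24 h. Remaining intact nucleotide was quantified from the change in its HPLC peak integration over time.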

[7] = tested on: PC-12; assay: Cytotoxicity against rat PC12 cells assessed as cell viability up to 200 uM after 48 hrs by MTT assay; type: cell-based; conditions: pc-12, 48 h
How it was run: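 PC12 cells were exposed to compounds at various concentrations up to 200 μM for 48 h, and viability was measured by MTT assay.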

[8] = Half life in human serum at 0.1 mg after 6 hrs by HPLC analysis; type: ADME, cell-free; how it was run: as §1
[9] = species: Homo sapiens; assay: Selectivity ratio of EC50 for human GFP-tagged P2Y11R to EC50 for human GFP-tagged P2Y1R
How it was run: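 1321N1 astrocytoma cells stably expressing human P2Y1-GFP or P2Y11-GFP were loaded with 2 μM fura-2 AM plus 0.02% pluronic acid in HEPES-buffered saline pH 7.4 for 30 min at 37 °C. They were then superfused at 37 °C with graded agonist concentrations. [Ca2+]i was read as the F340/F380 ratio (510 nm emission) in GFP-positive cells, at least 40 cells per point. EC50 came from concentration–response curves, n = 3.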

[10] = target: P2Y purinoceptor 12 (Rattus norvegicus) (UniProt Q9EPX4); assay: Agonist activity at P2Y12R in rat PC12 cells assessed as decrease in FeSO4-induced ROS formation at 0.04 to 100 uM after 1 hr by DCFH-DA staining-based fluorometric analysis in presence of P2Y12R antagonist 2-MeS-AMP; type: cell-based; conditions: PC-12
Sequence of P2Y purinoceptor 12 (Rattus norvegicus) (Q9EPX4 whole entry): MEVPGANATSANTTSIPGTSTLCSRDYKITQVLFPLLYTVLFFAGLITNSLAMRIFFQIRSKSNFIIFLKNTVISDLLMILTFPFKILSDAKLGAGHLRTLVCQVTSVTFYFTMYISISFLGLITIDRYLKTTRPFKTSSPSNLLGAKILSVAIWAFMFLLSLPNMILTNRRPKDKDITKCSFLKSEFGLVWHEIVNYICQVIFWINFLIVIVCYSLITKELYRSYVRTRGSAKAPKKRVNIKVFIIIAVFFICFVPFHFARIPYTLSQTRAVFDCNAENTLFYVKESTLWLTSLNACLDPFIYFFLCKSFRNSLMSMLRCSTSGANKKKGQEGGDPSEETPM
How it was run: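 PC12 cells seeded 24 h in DMEM, pretreated with 50 μM 2-MeS-AMP for 20 min, then loaded with DCFH-DA (stock 2 mg/mL in ethanol, diluted 100-fold in PBS) for 20 min and washed. Test agent added at 0.04−100 μM final. Oxidation started with FeSO4 at 0.16 μM final. Incubated 1 h at 37 °C, fluorescence read at 485/530 nm. Inhibition of ROS compared with control lacking antagonist.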

[11] = Neuroprotective activity in rat primary cortical neurons assessed as decrease in FeSO4-induced oxidative stress measured cell vitality at 1 uM after 24 hrs by MTT assay relative to control; type: functional, cell-based; design: scale not given: the % may be the effect or the level left; conditions: Cerebral cortex neuron
How it was run: (§2)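 Cortical neurons came from 1-day-old rat brain, were trypsin-dissociated and plated on polyornithine. They were grown in serum-free DMEM/F12 with B-27, then Ara-C treated for 48 h. Cells were treated with 0.01−5 μM nucleotide before FeSO4 (3 μM final) for 24 h. MTT 1 mg/mL was applied for 2 h at 37 °C, formazan dissolved in DMSO, absorbance read at 550 nm. Viability was expressed relative to vehicle control, mean ± SD of three independent experiments in triplicate.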

[12] = Neuroprotective activity in rat primary cortical neurons assessed as decrease in FeSO4-induced oxidative stress measured cell viability after 24 hrs by MTT assay; type: functional, cell-based; conditions: Cerebral cortex neuron; how it was run: as §2
[13] = Antioxidant activity assessed as inhibiton of Fe2+-induced Fenton reaction-mediated hydroxyl radical formation from H2O2 relative to ATP; type: functional
How it was run: (§3)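 Fe(II)-H2O2 hydroxyl radical assay read by ESR with DMPO spin trap. Ammonium iron(II) sulfate (1 mM, stock) was added to 5−500 μM test compound, then 1 mM Tris pH 7.4. After 30 s mixing, DMPO then H2O2 were added. Final pH 7.2−7.4, 100 μL total, room temperature. Spectrum recorded 150 s after H2O2. IC50 given as mean ± SD of three experiments.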

[14] = Antioxidant activity assessed as inhibiton of Fe2+-induced Fenton reaction-mediated hydroxyl radical formation from H2O2 relative to trolox; type: functional; how it was run: as §3

| IC50 [1] [µM] | EC50 [2] [µM] | IC50 [4] [µM] | IC50 [5] [µM] | Structure (SMILES) | remaining at 6 h [6] [%] | EC50 ([3]; read-out: EC50) [µM] | further results |
| --- | --- | --- | --- | --- | --- | --- | --- |
| > 60 | 3 | 47 | 1.2 | B[P@](=O)(OC[C@H]1O[C@@H](n2cnc3c(N)ncnc32)[C@H](O)[C@@H]1O)OP(=O)(O)OP(=O)(O)OP(=O)(O)OP(=O)(O)OC[C@H]1O[C@@H](n2cnc3c(N)ncnc32)[C@H](O)[C@@H]1O | – | – | EC50 ([3]; 1321-n1): Not Active |
| 24 | 0.15 | 131 | 0.18 | B[P@@](=O)(OC[C@H]1O[C@@H](n2cnc3c(N)nc(Cl)nc32)[C@H](O)[C@@H]1O)OP(=O)(O)C(Cl)(Cl)P(=O)(O)O | – | 1.4 | – |
| – | – | – | – | BP(=O)(OC[C@H]1O[C@@H](n2cnc3c(N)nc(Cl)nc32)[C@H](O)[C@@H]1O)OP(=O)(O)O (stereo partly drawn) | – | – | Activity [7]: Non-toxic |
| 30 | 0.024 | 170 | 21 | Nc1ncnc2c1ncn2[C@@H]1O[C@H](COP(=O)(O)OP(=O)(O)O)[C@@H](O)[C@H]1O [ADENOSINE DIPHOSPHATE] | 32 | 1.7 | – |
| > 60 | 0.76 | 75 | 29 | Nc1ncnc2c1ncn2[C@@H]1O[C@H](COP(=O)(O)OP(=O)(O)OP(=O)(O)OP(=O)(O)OP(=O)(O)OC[C@H]2O[C@@H](n3cnc4c(N)ncnc43)[C@H](O)[C@@H]2O)[C@@H](O)[C@H]1O | – | – | – |
| – | – | – | – | Nc1ncnc2c1ncn2[C@@H]1O[C@H](COP(=O)(O)OP(=O)(O)OP(O)(O)=S)[C@@H](O)[C@H]1O | – | – | fold change (FC) [13]: 100; fold change (FC) [14]: 20 |
| – | – | – | – | [BH3-]P(=O)(OC[C@H]1O[C@@H](n2cnc3c(N)ncnc32)[C@H](O)[C@@H]1O)OP(=O)([O-])OP(=O)([O-])OP(=O)([O-])OP(=O)([O-])OC[C@H]1O[C@@H](n2cnc3c(N)ncnc32)[C@H](O)[C@@H]1O.[Na+].[Na+].[Na+].[Na+].[Na+] (stereo partly drawn) | – | – | Activity [7]: Non-toxic |

| Structure (SMILES) | IC50 [1] [µM] | EC50 [2] [µM] | IC50 [4] [µM] | IC50 [5] [µM] | remaining at 6 h [6] [%] | EC50 ([3]; read-out: EC50) [µM] | further results |
| --- | --- | --- | --- | --- | --- | --- | --- |
| [BH3-][P@@](=O)(OC[C@H]1O[C@@H](n2cnc3c(N)ncnc32)[C@H](O)[C@@H]1O)OP(=O)([O-])[O-].[Na+].[Na+].[Na+] | 26 | 0.3 | 47 | 1 | 56 | – | EC50 ([3]; 1321-n1): Not Active |
| B[P@@](=O)(OC[C@H]1O[C@@H](n2cnc3c(N)nc(Cl)nc32)[C@H](O)[C@@H]1O)OP(=O)(O)O | 40 | 0.007 | 175 | 0.08 | 53 | 3.68 | half-life [8]: 7 h; Ratio EC50 [9]: < 530; Activity [10]: inactive; Activity [11]: < 60%; EC50 [12]: 0.17 µM |
| B[P@](=O)(OC[C@H]1O[C@@H](n2cnc3c(N)nc(Cl)nc32)[C@H](O)[C@@H]1O)OP(=O)(O)O | 39 | 0.6 | 120 | 0.2 | – | 1 | Ratio EC50 [9]: < 530; EC50 [12]: 0.4 µM |

Source: ChEMBL document CHEMBL2384903, “Highly efficient biocompatible neuroprotectants with dual activity as antioxidants and P2Y receptor agonists” (J Med Chem, 2013)
